High-throughput results as filed in PubChem BioAssay.
This excerpt belongs to a sample that is enriched for hits.
T cruzi growth-1: inhibitors of T. cruzi proliferation; inhibition, % at 8.34 µM; 77,000 tested, 5.9% active; T. cruzi beta-gal in NIH3T3, GalScreen luminescence, 90 h;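 active = mean inhibition above about 93%, with at least 55% of replicates each passing it, limit read from the data, passing the limit was not always enough; inconclusive = only one of those two conditions holds; inactive = neither condition holds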
IDH1 mut inh: blocks human IDH1 R132H reductase activity | inhibition, % at 10 µM | 70,000 tested, 0.18% active | diaphorase/resazurin fluorescence, 60 min | AID 624101; in the data active = inhibition above about 34%; inconclusive = no clear call, values can overlap the other calls; inactive = below about 11%
Target sequence (O75874 whole entry R132H): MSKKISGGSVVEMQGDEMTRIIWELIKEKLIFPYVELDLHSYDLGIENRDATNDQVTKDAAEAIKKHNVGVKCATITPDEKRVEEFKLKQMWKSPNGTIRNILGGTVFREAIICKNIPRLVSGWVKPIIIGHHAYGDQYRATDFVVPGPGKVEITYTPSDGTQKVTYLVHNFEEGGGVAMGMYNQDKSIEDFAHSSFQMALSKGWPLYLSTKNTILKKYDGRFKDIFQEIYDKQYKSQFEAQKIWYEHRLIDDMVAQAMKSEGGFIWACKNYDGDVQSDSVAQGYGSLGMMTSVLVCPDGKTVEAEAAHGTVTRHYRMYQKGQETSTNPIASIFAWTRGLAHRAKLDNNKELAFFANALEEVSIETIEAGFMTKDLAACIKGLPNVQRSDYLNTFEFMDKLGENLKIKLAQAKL
KDM4C inh: inhibitors of human demethylase GASC-1 KDM4C; Q9H3R0; GST-KDM4C 2-372, H3K9me3 peptide, LANCE TR-FRET; inhibition, % at 12.5 µM; 96,000 tested, 0.15% active; AID 720574;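 active = mean replicate inhibition above about 25%, with at least 55% of replicates also reaching it, limit read from the data, passing the limit was not always enough; inconclusive = only one of those two conditions met; inactive = neither condition met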
Target sequence (Q9H3R0 2-372 limits assumed): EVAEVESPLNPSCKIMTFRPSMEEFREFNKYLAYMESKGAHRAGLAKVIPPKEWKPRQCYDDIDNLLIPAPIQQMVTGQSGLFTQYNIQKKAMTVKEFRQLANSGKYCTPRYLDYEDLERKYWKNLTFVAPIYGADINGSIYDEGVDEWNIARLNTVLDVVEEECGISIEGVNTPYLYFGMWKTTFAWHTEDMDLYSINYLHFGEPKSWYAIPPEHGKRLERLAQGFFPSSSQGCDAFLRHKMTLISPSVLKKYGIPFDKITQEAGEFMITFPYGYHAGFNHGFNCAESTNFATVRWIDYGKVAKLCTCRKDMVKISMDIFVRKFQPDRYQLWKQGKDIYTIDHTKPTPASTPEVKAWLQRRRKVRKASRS
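System: N-terminal GST-fused human GASC-1 (KDM4C) fragment, residues 2-372; amount: enzyme final amount 10 nM; incubation: reaction 30 min RT, detection step 1 h RT; medium: HEPES buffer, pH 7.5, plus ascorbate; technique: LANCE TR-FRET, Eu antibody, ULight-streptavidin, EDTA, ex 340 nm, em 618/671 nm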
T cruzi growth-2: Trypanosoma cruzi proliferation inhibition; shares compounds with T cruzi growth-1; T. cruzi beta-gal in NIH3T3, GalScreen luminescence, 90 h; inhibition, % at 8.35 µM; 5,600 tested, 72% active;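 active = mean replicate inhibition above about 95% and at least 55% of replicates individually reaching it, limit read from the data; inconclusive = only one of the two criteria is met; inactive = neither criterion is met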
T cruzi growth-3: blocks T. cruzi growth in NIH3T3 host cells; inhibition, % at 2.09 µM; shares compounds with T cruzi growth-1; T. cruzi beta-gal in NIH3T3, GalScreen luminescence, 90 h; 5,600 tested, 21% active;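 active = mean inhibition above about 95%, with at least 55% of replicates also reaching it, limit read from the data; inconclusive = meets just one of the two conditions; inactive = meets neither condition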
3T3 cytotox: cytotoxicity in mouse NIH/3T3 fibroblasts; shares compounds with T cruzi growth-1; NIH/3T3 viability, CellTiter-Glo ATP luminescence, 90 h; cytotoxicity (signal decrease), % at 8.35 µM; 5,600 tested, 14% active; AID 651742;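 active = mean signal decrease across replicates above about 35% based on untreated-well scatter, with enough replicates individually passing, limit read from the data; inconclusive = no rule stated though some were filed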
NIH3T3 tox 2: kills mouse NIH/3T3 fibroblasts. shares compounds with T cruzi growth-1. NIH/3T3 viability, CellTiter-Glo ATP luminescence, 90 h. inhibition, % at 24.9 µM. 5,600 tested, 56% active. AID 651744;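 active = mean loss of cell viability signal at or above a set limit, and enough replicates individually reaching it; inconclusive = meets only the mean limit or only the replicate share; inactive = meets neither condition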
Of the large screens only hits and unclear results are named; the others gave an inactive call (follow-up assays come after a bar, where shown).

O=C(C[C@H]1CC[C@H]2[C@@H](COC[C@@H](O)CN2C(=O)Nc2ccc3c(c2)OCO3)O1)N1CCN(c2ccccc2)CC1	none (no result: T cruzi growth-1, IDH1 mut inh)
CCCNC(=O)N1C[C@H](C)[C@H](OC)CN(C)C(=O)c2cc(NC(=O)CC)ccc2OC[C@@H]1C	none
COc1ccc(S(=O)(=O)N(C)C[C@@H]2Oc3cc(C#CC4CCCC4)ccc3S(=O)(=O)N([C@H](C)CO)C[C@@H]2C)cc1	none (no result: IDH1 mut inh)
COc1cccc(C#Cc2cnc3c(c2)C(=O)N([C@@H](C)CO)C[C@H](C)[C@@H](CN(C)C(=O)C2CCCCC2)O3)c1	T cruzi growth-1 117.0 (no result: IDH1 mut inh) | T cruzi growth-2 107.3 | T cruzi growth-3 inactive | 3T3 cytotox inactive | NIH3T3 tox 2 inactive
O=C(Nc1ccc2c(c1)[C@H]1C[C@@H](CC(=O)N3CCc4ccccc4C3)O[C@@H](CO)[C@H]1O2)Nc1ccccc1F	none (no result: T cruzi growth-1)
CCCNC(=O)N1C[C@H](C)[C@@H](OC)CN(C)C(=O)c2cc(NC(=O)CC)ccc2OC[C@@H]1C	T cruzi growth-1 inconclusive | T cruzi growth-2 inactive | T cruzi growth-3 inactive | 3T3 cytotox inactive | NIH3T3 tox 2 inactive
C[C@H]1CCCCO[C@H](CN(C)C(=O)C2CCCCC2)[C@@H](C)CN([C@@H](C)CO)C(=O)c2cc(NS(=O)(=O)c3ccc(Cl)cc3)ccc2O1	T cruzi growth-1 inconclusive (no result: IDH1 mut inh) | T cruzi growth-2 104 | T cruzi growth-3 inactive | 3T3 cytotox inactive | NIH3T3 tox 2 99
COc1ccc(NC(=O)Nc2cccc3c2O[C@H](CN(C)Cc2ccc(Cl)c(Cl)c2)[C@@H](C)CN([C@H](C)CO)C3=O)cc1	none (no result: IDH1 mut inh)
C[C@@H]1CN([C@H](C)CO)C(=O)c2cc(NC(=O)Nc3ccc(F)cc3)ccc2O[C@@H](C)CCCCO[C@@H]1CN(C)C(=O)Cc1ccccc1	none
COc1ccc(NC(=O)Nc2ccc3c(c2)C(=O)N([C@H](C)CO)C[C@@H](C)[C@H](CN(C)S(=O)(=O)c2ccc(Cl)cc2)OCCCC[C@H](C)O3)cc1	T cruzi growth-1 104.4 (no result: IDH1 mut inh) | T cruzi growth-2 109.8 | T cruzi growth-3 102.4 | 3T3 cytotox inactive | NIH3T3 tox 2 inactive
Cc1noc(C)c1NC(=O)N[C@H]1CC[C@H](CC(=O)NCc2ccc(Cl)c(Cl)c2)O[C@H]1CO	none
Cc1ccc(Cl)c(OCC(=O)NCc2cccnc2)c1	none (no result: T cruzi growth-1, KDM4C inh)
Cc1ccccc1-c1ccc([C@@H]2[C@H]3CN(S(=O)(=O)c4cn(C)cn4)CCCCN3[C@H]2CO)cc1	T cruzi growth-1 126 (no result: IDH1 mut inh) | T cruzi growth-2 inactive | T cruzi growth-3 inactive | 3T3 cytotox inactive | NIH3T3 tox 2 26
C[C@@H]1CN([C@@H](C)CO)S(=O)(=O)c2ccc(C3=CCCC3)cc2O[C@H]1CN(C)Cc1ccccc1F	T cruzi growth-1 121 | T cruzi growth-2 101 | T cruzi growth-3 105 | 3T3 cytotox inactive | NIH3T3 tox 2 104
Cn1c(SCc2nc3ccccc3s2)nnc1-c1ccncc1	none (no result: T cruzi growth-1, KDM4C inh)
O=C(Nc1cc(F)ccc1F)N1CCCCN2[C@H](CO)[C@@H](c3ccc(-c4cccnc4)cc3)[C@H]2C1	none (no result: IDH1 mut inh)
CN1c2ccc(-c3ccc(F)cc3)cc2[C@H]2[C@H](CCN2C(=O)Nc2cc(F)ccc2F)[C@H]1CO	none (no result: IDH1 mut inh)
CCC(=O)N(C)C[C@@H]1Oc2cc(C#CCC3CCCC3)ccc2S(=O)(=O)N([C@H](C)CO)C[C@@H]1C	T cruzi growth-1 105 | T cruzi growth-2 107 | T cruzi growth-3 inactive | 3T3 cytotox inactive | NIH3T3 tox 2 97
CCC(=O)N1C[C@H](C)[C@@H](OC)CN(C)C(=O)c2ccc(NC(=O)c3ccccc3)cc2OC[C@@H]1C	T cruzi growth-1 108 | T cruzi growth-2 inactive | T cruzi growth-3 inactive | 3T3 cytotox inactive | NIH3T3 tox 2 inactive
C[C@H]1CCCCO[C@@H](CN(C)Cc2ccc(C(=O)O)cc2)[C@@H](C)CN([C@@H](C)CO)C(=O)c2cc(N(C)C)ccc2O1	none
Cc1ccc(S(=O)(=O)Nc2ccc3c(c2)C(=O)N([C@@H](C)CO)C[C@@H](C)[C@H](CN(C)S(=O)(=O)c2ccc(Cl)cc2)OCCCC[C@@H](C)O3)cc1	T cruzi growth-1 120 (no result: IDH1 mut inh) | T cruzi growth-2 101 | T cruzi growth-3 100 | 3T3 cytotox inactive | NIH3T3 tox 2 inactive
CCCC#Cc1ccc([C@H]2[C@@H](CO)N(C(=O)C3CCOCC3)[C@H]2C#N)cc1	none (no result: IDH1 mut inh)
O=C(C[C@@H]1CC[C@H]2[C@@H](COC[C@H](O)CN2Cc2ccc3c(c2)OCO3)O1)Nc1ccc(-c2ccccc2)cc1	T cruzi growth-1 inconclusive (no result: IDH1 mut inh) | T cruzi growth-2 102.9 | T cruzi growth-3 inactive | 3T3 cytotox inactive | NIH3T3 tox 2 91.7
C[C@@H]1CN([C@@H](C)CO)S(=O)(=O)c2ccc(C#Cc3ccc(F)cc3)cc2O[C@H]1CN(C)C(=O)NC1CCCCC1	none
CCCNC(=O)C[C@H]1CC[C@H]2[C@H](COc3ccc(NC(=O)Nc4ccccc4F)cc3C(=O)N2C)O1	none (no result: IDH1 mut inh)
C[C@@H]1CCCCO[C@@H](CN(C)S(=O)(=O)c2ccc(Cl)cc2)[C@@H](C)CN([C@H](C)CO)C(=O)c2cc(NC(=O)Nc3ccc(F)cc3)ccc2O1	none (no result: IDH1 mut inh)
C[C@@H]1CN([C@@H](C)CO)C(=O)c2c(c3ccccc3n2C)-c2ccccc2CO[C@H]1CN(C)C(=O)c1cc(Cl)cc(Cl)c1	none (no result: T cruzi growth-1, IDH1 mut inh)
CC(C)NC(=O)N1[C@@H](C#N)[C@H](c2ccc(C#CC3CCCCC3)cc2)[C@@H]1CO	T cruzi growth-1 100 (no result: IDH1 mut inh) | T cruzi growth-2 105 | T cruzi growth-3 inactive | 3T3 cytotox inactive | NIH3T3 tox 2 62
CC(C)NC(=O)N1[C@@H](C#N)[C@H](c2ccc(C#CC3CCCC3)cc2)[C@@H]1CO	T cruzi growth-1 100 (no result: IDH1 mut inh) | T cruzi growth-2 106 | T cruzi growth-3 inactive | 3T3 cytotox inactive | NIH3T3 tox 2 52
COc1ccc(NC(=O)N(C)C[C@@H]2Oc3c(NC(=O)Nc4c(C)noc4C)cccc3C(=O)N([C@@H](C)CO)C[C@@H]2C)cc1	none
COc1ccc(C(=O)O)cc1S(=O)(=O)NCCc1ccc(F)cc1	none (no result: T cruzi growth-1, KDM4C inh)
CC(=O)N(C)C[C@H]1Oc2cc(C#CC3CCCC3)ccc2S(=O)(=O)N([C@@H](C)CO)C[C@@H]1C	none (no result: IDH1 mut inh)
COc1ccccc1-c1ccc2n(c1=O)C[C@H]1[C@H](CO)[C@@H](C(=O)N(C)C)N[C@@H]21	none (no result: IDH1 mut inh)
C[C@H](CO)N1C[C@H](C)[C@H](CN(C)C(=O)Nc2ccc(C(F)(F)F)cc2)OCCCC[C@H](C)Oc2ccc(NC(=O)Nc3ccc4c(c3)OCO4)cc2C1=O	T cruzi growth-1 111 | T cruzi growth-2 100 | T cruzi growth-3 109 | 3T3 cytotox inactive | NIH3T3 tox 2 inactive
CC=Cc1ccc2n(c1=O)C[C@@H]1[C@@H](CO)[C@H](C(=O)NCc3ccccn3)[C@H]2N1CC1CC1 (mixture of isomers)	none (no result: IDH1 mut inh)
C[C@@H]1CN([C@@H](C)CO)C(=O)c2cc(-c3ccncc3)cnc2O[C@@H]1CN(C)C(=O)C1CCC1	none (no result: IDH1 mut inh)
